Source: PubChem (several laboratories)
Glyco luc inh: N-linked glycosylation inhibition. D54 ERlucT glycosylation luciferase reporter, 24 h; percent of 100 nM tunicamycin response. reporter increase, % at 12.5 µM. actives 0.23% (n = 360,000);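 active means mean luciferase reporter signal, scaled so untreated is 0 and the glycosylation-blocking control 100, at or above a set limit in every replicate; inconclusive means mean reaches the limit but not every replicate does; inactive means mean below the limit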;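 further: luciferase carries N-glycosylation sites so blocking glycosylation raises the light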
T cell modulator: modulates CD8 T cell binding to vesicles | AID 2052 | 2C CD8+ T cell-vesicle binding, flow cytometry; stronger effect = lower value | actives 0.068% (n = 330,000) | response (vesicle binding), % at 7 µM;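 active means response, share of CD8 T cells binding vesicles, and their 90th percentile fluorescence all below set limits, cut at about 80% in these data, passing the limit was not always enough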;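 further: values below 100% mean blocked vesicle binding to the CD8+ T cells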
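Test system: purified 2C TCR transgenic mouse naive CD8+ T cells. Probe or stimulus: QL9-peptide-loaded Drosophila micro-vesicles bearing Ld, ICAM-1 and B7-1. Incubation: binding step 1.5 h, 37 °C, antibody labelling 20 min, ice. Measured by: flow cytometry of vesicle-bound cells.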
ALR H2O2 inh: blocks human ALR sulfhydryl oxidase activity. inhibition, % (test concentration not listed). actives 3.8% (n = 290,000). purified ALR, DTT oxidation, H2O2 HRP-luminol luminescence. AID 485317. P55789;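 active means mean replicate inhibition above about 79%, with every replicate also reaching it, limit read from the data; inconclusive means only one of the two criteria met; inactive means mean below limit and not every replicate reaching it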
Target sequence (P55789 whole entry, looked up): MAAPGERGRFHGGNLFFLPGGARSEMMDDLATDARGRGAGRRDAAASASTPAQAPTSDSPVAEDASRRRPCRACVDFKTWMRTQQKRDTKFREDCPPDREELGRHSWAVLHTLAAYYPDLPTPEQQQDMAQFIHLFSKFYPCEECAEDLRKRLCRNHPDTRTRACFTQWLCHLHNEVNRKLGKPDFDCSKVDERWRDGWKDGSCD
Each line names hits and unclear results; the compound was inactive in the other large screens. Only a selection was taken, and hits are over-represented in it overall.

COC(=O)Sc1nnc(-c2ccc(Br)cc2)o1	ALR H2O2 inh 98 (no result: Glyco luc inh)
CN1CCc2nc(SCc3ccc(C(C)(C)C)cc3)c(C#N)cc2C1	ALR H2O2 inh inconclusive
COc1ccc(C(=O)NC(=S)NNC(=O)c2cnccn2)cc1	none
COc1cccc(NC(=O)Nc2ccc3nc(C)c(C)nc3c2)c1	T cell modulator 73
O=C(CSc1ncnc2ccccc12)c1ccc2c(c1)OCCO2	ALR H2O2 inh 98.9
COc1ccc(C(=O)NNC(=O)CN(C)S(=O)(=O)c2ccc(Cl)cc2)c(OC)c1OC	none
O=C1CSc2ccc(C(=O)N3CCCCC3)cc2N1	none (no result: T cell modulator, ALR H2O2 inh)
COC(=O)C1=C[C@@H](C(=O)OC)[C@@H]2C3=C(C(=O)[C@@]2(C)NC(=O)c2ccccc2)[C@H](c2ccccc2)n2c(=O)n(-c4ccccc4)c(=O)n2[C@@H]3C1	none (no result: Glyco luc inh)
CCNC(=O)CCSc1nc2cc(Cl)ccc2o1	ALR H2O2 inh 90.3
O=C(/C=C/c1ccco1)Nc1ccc(-c2nc3ccccc3[nH]2)cc1	none
O=C(C#Cc1ccccc1)Nc1ccc(F)cc1	ALR H2O2 inh 97
COc1ccccc1-c1cc(C(F)(F)F)nc(S(=O)(=O)CCCC(=O)N2CCCCC2C)n1 (stereo not given)	ALR H2O2 inh 98
NS(=O)(=O)c1ccc(S(=O)(=O)NCCc2ccccc2)cc1	none
Cc1cc(C)n(-c2ccc(S(N)(=O)=O)cc2[N+](=O)[O-])n1	none
Cc1c(C(=O)NCc2ccccc2)sc(=O)n1Cc1ccccc1F	none (no result: T cell modulator, ALR H2O2 inh)
COc1ccc(OC)c(NC(=O)CSc2nn3c(=O)c(C)nnc3s2)c1	ALR H2O2 inh 86
S=c1[nH]nc(SCc2ccccc2)c2[nH]cnc12	none (no result: T cell modulator, ALR H2O2 inh)
O=C(CSc1nc2ccccc2s1)NC1CCS(=O)(=O)C1 (stereo not given)	ALR H2O2 inh 90
O=C(NCCC1CCCCN1S(=O)(=O)c1ccc(F)cc1)C(=O)NCC1CCCO1 (stereo not given)	none
CC(C)N(CCO)C(=O)C(c1ccccc1)c1ccccc1	none
Cc1cc(NS(=O)(=O)c2ccc(NC(=O)c3oc4ccccc4c3C)cc2)no1	ALR H2O2 inh 98
CCCn1cnc2cc(NCc3cccc(OC)c3O)ccc21	ALR H2O2 inh 85
O=C(COC(=O)C1CC1)NCCNC(=O)COC(=O)C1CC1	none
COc1cccc(N2CCN(c3ccc4nnc(CCC(=O)Nc5ncccc5C)n4n3)CC2)c1	ALR H2O2 inh 99
COc1ccc(N2CCN(CCCNC(=O)C3CCCN(S(=O)(=O)c4cnc[nH]4)C3)CC2)cc1 (stereo not given)	ALR H2O2 inh 87
COc1cccc(/C=C2\SC(=S)N(CCC(=O)N3CCCCC3)C2=O)c1	Glyco luc inh 39.0
COCCNC(=O)C(=O)NCC1OCCN1S(=O)(=O)c1cc(F)ccc1F (stereo not given)	none (no result: ALR H2O2 inh)
O=C(Nc1ccc(S(=O)(=O)Nc2ncccn2)cc1)c1ccc2ncsc2c1	ALR H2O2 inh 99
CC(=O)N1CCc2c(sc(NC(=O)c3cccc(N4C(=O)CCC4=O)c3)c2C(N)=O)C1	none
O=[N+]([O-])c1ccccc1-c1cc(-c2cc(Cl)ccc2O)n[nH]1	ALR H2O2 inh 99
CC(C)N(C)c1ncnc2c1ncn2[C@H]1CN(CCc2ccccc2)C[C@@H](CO)O1	none (no result: T cell modulator, ALR H2O2 inh)
Cn1c(N)c(C(=O)CSc2nnc(-c3c[nH]c4ccccc34)n2C2CC2)c(=O)[nH]c1=O	none
Cc1ccc(-c2nc(CS(=O)(=O)CC(=O)NC3CCC(C)CC3)c(C)o2)cc1 (stereo not given)	none
CCCn1cc(SCC(=O)Nc2cc(C)on2)c2ccccc21	none
CCOC(=O)c1nc(SC)n(C)c1C(=O)OCC	none
CN(C)CCCNC(NC(=O)/C=C/c1ccccc1)C(Cl)(Cl)Cl (stereo not given)	none
NC(=S)Nc1cccc(-c2n[nH]c(=S)o2)c1	none (no result: ALR H2O2 inh)
CCOc1ccccc1C(=O)N/N=C/c1coc2ccc(Cl)cc2c1=O	ALR H2O2 inh inconclusive
Cc1c(C(=O)Nc2ccc(S(=O)(=O)Nc3ncccn3)cc2)oc2ccccc12	none (no result: ALR H2O2 inh)
Cc1cccc(OCC(=O)Nc2c3c(nn2C(C)(C)C)CS(=O)(=O)C3)c1	none
CCN(C(=O)COC(=O)/C=C/c1ccc(OC(F)F)c(OC)c1)C1CCS(=O)(=O)C1 (stereo not given)	none
Cc1ccc(C)c(C(=O)NC2CC(C)(C)NC(C)(C)C2)c1	none (no result: ALR H2O2 inh)
O=C(NC1CCN(S(=O)(=O)c2ccccc2F)CC1)c1cccnc1	none (no result: ALR H2O2 inh)
O=C(Nc1ccon1)c1sc2cc(F)ccc2c1Cl	none
O=C(O)c1ccc(O)c(O)c1	ALR H2O2 inh 98.0
CCOc1ccc(N(CC(=O)Nc2ccc(C)c(F)c2)C2=NC3CS(=O)(=O)CC3S2)cc1 (stereo not given)	none
CCCN(CC(=O)Nc1ccc(F)c(F)c1F)C(=O)CCc1nc2ccccc2c(=O)[nH]1	none
COc1ccc(CNc2ccc(C)c(C)c2)c(OC)c1OC	none
